ChEMBL document CHEMBL3797181, “Structure-Based Optimization of a Small Molecule Antagonist of the Interaction Between WD Repeat-Containing Protein 5 (WDR5) and Mixed-Lineage Leukemia 1 (MLL1)” (J Med Chem, 2016)
Positions of bridges follow the written chain, without caps; N, C: chain ends. Non-standard residues stand in square brackets, D forms with d. Residues, ends and D or L forms follow the SMILES beside them. *: point of attachment. d(αMeK) = C[C@@](N)(CCCCN)C(=O)O; dPhg = N[C@@H](C(=O)O)c1ccccc1; Isobutyryl = CC(C)C(=O)*; Abu = CC[C@H](N)C(=O)O

How the values were obtained:
MV4-11 = experiment: Growth inhibition of human MV4-11 cells assessed as reduction in cell viability after 3 days; type: functional; details: MV4-11, 72 h
[1] = Growth inhibition of human MOLM13 cells assessed as reduction in cell viability after 3 days; type: functional; details: MOLM-13, 72 h
[2] = Growth inhibition of human KOPN8 cells assessed as reduction in cell viability after 3 days; type: functional; details: KOPN-8, 72 h
[3] = Apparent solubility of compound in acetonitrile; type: physicochemical
[4] = Apparent solubility of compound in methanol; type: physicochemical
[5] = Apparent solubility of compound in DMSO; type: physicochemical
[6] = Apparent permeability from apical to basolateral side in human Caco2 cells; type: ADME, cell-based; details: Caco-2
[7] = Apparent permeability from basolateral to apical side in human Caco2 cells; type: ADME, cell-based; details: Caco-2
[8] = Metabolic stability in mouse liver microsomes assessed as parent compound remaining after 0.5 hrs; type: ADME; details: read-out: Stability
[9] = Metabolic stability in mouse plasma assessed as parent compound remaining after 0.5 hrs; type: ADME, cell-free; details: read-out: Stability
[10] = Cmax in NOD/SCID mouse plasma at 3 mg/kg, iv up to 24 hrs; type: ADME, organism-based; parameters: dose 3 mg/kg, route intravenous
In short: (§1)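 Female NOD-SCID mice, n = 3 per route, received 3 mg/kg IV or 30 mg/kg IP, with an undosed control group (n = 3). Blood was drawn at 5, 15, 30 min and 1, 2, 4, 6 and 24 h. Plasma was separated by centrifugation and stored at −80 °C until analysis. Cmax, Tmax, t1/2, AUC, Cl and VD were derived.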

[11] = Tmax in NOD/SCID mouse plasma at 3 mg/kg, iv; type: ADME, organism-based; in short: as §1
[12] = Half life in NOD/SCID mouse plasma at 3 mg/kg, iv; type: ADME, organism-based; in short: as §1
[13] = AUC in NOD/SCID mouse plasma at 3 mg/kg, iv up to 24 hrs; type: ADME, organism-based; parameters: time < 24 hr, dose 3 mg/kg, route intravenous; in short: as §1
[14] = Clearance in NOD/SCID mouse plasma at 3 mg/kg, iv up to 24 hrs; type: ADME, organism-based; in short: as §1
[15] = Volume of distribution in NOD/SCID mouse plasma at 3 mg/kg, iv up to 24 hrs; type: ADME, organism-based; in short: as §1
[16] = Cmax in NOD/SCID mouse plasma at 30 mg/kg, ip up to 24 hrs; type: ADME, organism-based; parameters: dose 30 mg/kg, route intraperitoneal; in short: as §1
[17] = Tmax in NOD/SCID mouse plasma at 30 mg/kg, ip; type: ADME, organism-based; in short: as §1
[18] = AUC in NOD/SCID mouse plasma at 30 mg/kg, ip up to 24 hrs; type: ADME, organism-based; parameters: dose 30 mg/kg, time < 24 hr, route intraperitoneal; in short: as §1
[19] = Bioavailability in NOD/SCID mouse plasma at 30 mg/kg, ip up to 24 hrs; type: ADME, organism-based

Compound | solubility [3] | solubility [4] | solubility [5] | other results
CC[C@@H]1NC(=O)[C@H](CCCNC(=N)N)NC(=O)[C@](C)(NC(=O)C(C)C)CCCCNC(=O)[C@@H](c2ccccc2)NC1=O (Isobutyryl-[d(αMeK)]R[Abu][dPhg]; lactam 1-C) | – | – | – | GI50 (MV4-11): 12.4 µM; GI50 [1]: 24 µM; GI50 [2]: 29.7 µM
Cc1cccc(C(=O)Nc2cc(-c3ccc(N4CCCC4)cc3)ccc2N2CCN(C)CC2)c1 | soluble | soluble | soluble | –
CN1CCN(c2ccc(-c3cccc(CN4CCOCC4)c3)cc2NC(=O)c2c[nH]c(=O)cc2C(F)(F)F)CC1 | – | – | – | Papp A→B [6]: 0.1 ×10⁻⁶ cm/s; Papp B→A [7]: 16.8 ×10⁻⁶ cm/s; remaining at 0.5 h [8]: 85%; remaining at 0.5 h [9]: 100%; Cmax [10]: 1.26 µM; Tmax [11]: 5 min; half-life [12]: 287 min; AUC at 24 h [13]: 1010 ng·h/mL; clearance [14]: 53.9 mL/min/kg; Vd [15]: 15.6 L/kg; Cmax [16]: 6.85 µM; Tmax [17]: 15 min; AUC at 24 h [18]: 6810 ng·h/mL; bioavailability [19]: 67%
Cc1cccc(C(=O)Nc2cc(-c3cccc(N4CCCC4)c3)ccc2N2CCN(C)CC2)c1 | soluble | soluble | soluble | –

The next lines start with results.

solubility [3] | solubility [4] | solubility [5] | Compound | other results
soluble | soluble | soluble | Cc1cccc(C(=O)Nc2cc(-c3ccc(CN4CCOCC4)cc3)ccc2N2CCN(C)CC2)c1 | –
soluble | soluble | soluble | Cc1cccc(C(=O)Nc2cc(-c3cccc4c3OCC4)ccc2N2CCN(C)CC2)c1 | –
soluble | soluble | soluble | Cc1cccc(C(=O)Nc2cc(-c3ccc4c(c3)CCO4)ccc2N2CCN(C)CC2)c1 | –
soluble | soluble | soluble | Cc1cccc(C(=O)Nc2cc(-c3cccc(CN4CCOCC4)c3)ccc2N2CCN(C)CC2)c1 | –
soluble | soluble | soluble | Cc1cccc(C(=O)Nc2cc(-c3ccccc3CN3CCOCC3)ccc2N2CCN(C)CC2)c1 | –
